Experimental data collected from several papers.
Compare with care: the assays were run in different laboratories. Values after ≈ are worked out from the molar mass of the structure shown.
Organism: Pichia kudriavzevii

OC(Cn1cncn1)(Cn1cncn1)c1ccc(F)cc1F  MIC90 (microbial growth): 64 µg/mL (≈ 209 µM)
CCCCCCOc1c(OC)cc(NC(C)CCCN)c2nc(C(C)(C)C)cc(C)c12 (stereo not drawn)  IC50 (microbial growth; ATCC6258): 3.73 µg/mL (≈ 8.68 µM)
CCCCCN1CCNCC1  MIC (microbial growth, broth dilution; ATCC6258; 48 h): > 31.3 µg/mL
Nc1[nH]c(=O)ncc1F  MIC90 (microbial growth): 8 µg/mL (≈ 62 µM)
OC(Cn1cncn1)(Cn1cncn1)c1ccc(F)cc1F  MIC90 (microbial growth, broth dilution; 24 h): 256 µg/mL (≈ 836 µM)
CCCCCCCCCCCCCN1CCN(CC(O)(Cn2cncn2)c2ccc(F)cc2F)CC1 (stereo not drawn)  MIC (microbial growth, broth dilution; ATCC6258; 48 h): 0.975 µg/mL (≈ 1.93 µM)
C[C@@H]1[C@H](O)[C@@H](C)/C=C/C=C/C=C/C=C/C=C/C=C/C=C/[C@H](O[C@@H]2O[C@H](C)[C@@H](O)[C@H](N)[C@@H]2O)C[C@@H]2O[C@](O)(C[C@@H](O)C[C@@H](O)[C@H](O)CC[C@@H](O)C[C@@H](O)CC(=O)O[C@H]1C)C[C@H](O)[C@H]2C(=O)O  MIC (microbial growth; ATCC6258): 1.25 µg/mL (≈ 1.35 µM)
CCC(C)n1ncn(-c2ccc(N3CCN(c4ccc(OCC5COC(Cn6cncn6)(c6ccc(Cl)cc6Cl)O5)cc4)CC3)cc2)c1=O (stereo not drawn)  MIC90 (microbial growth): 0.5 µg/mL (≈ 0.709 µM)
C[C@@H]1[C@H](O)[C@@H](C)/C=C/C=C/C=C/C=C/C=C/C=C/C=C/[C@H](O[C@@H]2O[C@H](C)[C@@H](O)[C@H](N)[C@@H]2O)C[C@@H]2O[C@](O)(C[C@@H](O)C[C@@H](O)[C@H](O)CC[C@@H](O)C[C@@H](O)CC(=O)O[C@H]1C)C[C@H](O)[C@H]2C(=O)O  IC50 (microbial growth, broth dilution; ATCC6258): 0.6 µg/mL (≈ 0.649 µM)
C#CCCCCCCCCCCCC(O)CC(O)CO (stereo not drawn)  IC50 (microbial growth, broth dilution; ATCC6258): > 200 µg/mL
CCCCCCCCCCN1CCN(CC(O)(Cn2cncn2)c2ccc(F)cc2F)CC1 (stereo not drawn)  MIC (microbial growth, broth dilution; ATCC6258; 48 h): 1.95 µg/mL (≈ 4.21 µM)
CCCCCCCOc1c(OC)cc(NC(C)CCCN)c2nc(C(C)(C)C)ccc12 (stereo not drawn)  MFC (microbial killing; ATCC6258): 5 µg/mL
C[C@@H]1[C@H](O)[C@@H](C)/C=C/C=C/C=C/C=C/C=C/C=C/C=C/[C@H](O[C@@H]2O[C@H](C)[C@@H](O)[C@H](N)[C@@H]2O)C[C@@H]2O[C@](O)(C[C@@H](O)C[C@@H](O)[C@H](O)CC[C@@H](O)C[C@@H](O)CC(=O)O[C@H]1C)C[C@H](O)[C@H]2C(=O)O  IC50 (microbial growth; ATCC6258): 0.95 µg/mL (≈ 1.03 µM)
CCCCCCCOc1c(OC)cc(NC(C)CCCNC(=O)C(N)C(C)CC)c2nc(C(C)(C)C)ccc12 (stereo not drawn)  IC50 (microbial growth; ATCC6258): 4.38 µg/mL (≈ 8.07 µM)
CC[C@H](C)C[C@H](C)CCCCCCCCC(=O)N[C@H]1C[C@@H](O)[C@@H](NCCN)NC(=O)[C@@H]2[C@@H](O)CCN2C(=O)[C@H]([C@H](O)CCN)NC(=O)[C@H]([C@H](O)[C@@H](O)c2ccc(O)cc2)NC(=O)[C@@H]2C[C@@H](O)CN2C(=O)[C@H]([C@@H](C)O)NC1=O  MIC (microbial growth, broth dilution; ATCC6258; 48 h): 0.48 µg/mL (≈ 0.439 µM)
CCCCCCCOc1c(OC)cc(NC(C)CCCN)c2nc(C(C)(C)C)cc(C)c12 (stereo not drawn)  IC50 (microbial growth; ATCC6258): 2.89 µg/mL (≈ 6.51 µM)
C[C@@H]1[C@H](O)[C@@H](C)/C=C/C=C/C=C/C=C/C=C/C=C/C=C/[C@H](O[C@@H]2O[C@H](C)[C@@H](O)[C@H](N)[C@@H]2O)C[C@@H]2O[C@](O)(C[C@@H](O)C[C@@H](O)[C@H](O)CC[C@@H](O)C[C@@H](O)CC(=O)O[C@H]1C)C[C@H](O)[C@H]2C(=O)O  MFC (microbial killing; ATCC6258): 1.35 µM
CCCCOc1c(OC)cc(NC(C)CCCN)c2nc(C(C)(C)C)cc(C)c12 (stereo not drawn)  MFC (microbial killing; ATCC6258): 10 µg/mL
CCCCCCCCCCCCN1CCNCC1  MIC (microbial growth, broth dilution; ATCC6258; 48 h): 1.95 µg/mL (≈ 7.66 µM)
CCCCCOc1c(OC)cc(NC(C)CCCNC(=O)C(N)CC(C)C)c2nc(C(C)(C)C)ccc12 (stereo not drawn)  IC50 (microbial growth; ATCC6258): 8.73 µg/mL (≈ 17 µM)
CN1CCNCC1  MIC (microbial growth, broth dilution; ATCC6258; 48 h): > 31.3 µg/mL
CCCCCCOc1c(OC)cc(NC(C)CCCNC(=O)C(N)Cc2cnc[nH]2)c2nc(C(C)(C)C)ccc12 (stereo not drawn)  MFC (microbial killing; ATCC6258): > 20 µg/mL
CCCCCCCCCCCCCN1CCNCC1  MIC (microbial growth, broth dilution; ATCC6258; 48 h): 0.975 µg/mL (≈ 3.63 µM)
CCCCCCCCCCCCCC(O)CC(O)CO (stereo not drawn)  IC50 (microbial growth, broth dilution; ATCC6258): 196 µg/mL (≈ 681 µM)
